High-throughput results (PubChem)
This is a sample that favours compounds with a hit; in the whole collection about 3.4% have one here.
M1 PAM: potentiates human M1 receptor response to acetylcholine; activation, % at 3 µM; 360,000 compounds, 0.088% hits; AID 588819; P11229; CHO-K1 hM1, Fluo-8 calcium fluorescence, ACh EC20; 0% = ACh EC20, 100% = maximal ACh; in the data active = activation above about 19%, passing the limit was not always enough
Target sequence (P11229 whole entry, looked up): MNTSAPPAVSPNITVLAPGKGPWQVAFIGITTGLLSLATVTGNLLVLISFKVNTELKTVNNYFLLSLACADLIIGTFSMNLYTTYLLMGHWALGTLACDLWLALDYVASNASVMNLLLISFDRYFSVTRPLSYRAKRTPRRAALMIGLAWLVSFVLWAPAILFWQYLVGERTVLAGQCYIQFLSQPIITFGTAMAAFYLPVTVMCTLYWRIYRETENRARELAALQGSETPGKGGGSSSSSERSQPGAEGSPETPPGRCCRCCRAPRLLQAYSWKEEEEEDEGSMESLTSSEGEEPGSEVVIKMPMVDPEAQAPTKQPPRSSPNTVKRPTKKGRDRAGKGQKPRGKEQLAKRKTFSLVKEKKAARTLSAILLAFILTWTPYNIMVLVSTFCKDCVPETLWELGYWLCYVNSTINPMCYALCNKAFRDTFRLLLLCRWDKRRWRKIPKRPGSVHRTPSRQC
CHRM1 agonist: human M1 muscarinic receptor agonism; CHO-K1 hM1, Fluo-8 calcium fluorescence, agonist mode; 0% DMSO, 100% acetylcholine EC100; activation, % at 3 µM; 360,000 compounds, 0.33% hits; AID 588814;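 active = activation above the run's mean compound activation plus 3 SD, cut at about 16% in these data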;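 note: peak over basal fluorescence ratio within a 140 s kinetic read after compound addition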
TAAR1 antag: antagonists of human TAAR1 | CHO RD-HGA16 TAAR1, Fluo-8 calcium fluorescence, antagonist | inhibition, % at 3 µM | 360,000 compounds, 1.5% hits;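 active = inhibition above a per-plate cutoff, the mean inhibition of test compounds on that plate plus 3 SD, cut at about 49% in these data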;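 note: 0% = DMSO plus EC80 beta-PEA response and 100% = DMSO alone without agonist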
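Test system: RD-HGA16 CHO cells with stable hTAAR1 and Gα16 / Probe or stimulus: EC80 β-phenethylamine stimulus / Times: seeding 17-24 h prior, 75-min 37 °C, 30-min RT dye loading / Detection: Fluo-8 calcium-sensitive fluorescence / Read-out basis: % inhibition scaled between DMSO and EC80 PEA controls / Repeats: singlicate, one well per test compound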
CHRM1 antagonist: blocks human M1 muscarinic receptor; AID 588852; CHO-K1 hM1, Fluo-8 calcium fluorescence, ACh EC80 antagonist; 360,000 compounds, 1.3% hits; P11229; inhibition, % at 3 µM;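 active = percent inhibition above its own plate's cutoff, namely the mean of that plate's compound wells plus 3 SD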;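 note: peak over basal fluorescence ratio during 140 s after agonist addition; 0% = ACh EC80 plus DMSO and 100% = DMSO alone without agonist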
TAAR1 agonist: human TAAR1 agonism | CHO RD-HGA16 TAAR1, Fluo-8 calcium fluorescence; vehicle wells 0%, saturating PEA agonist 100% | 360,000 compounds, 0.99% hits | activation, % at 3 µM | Q96RJ0;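 active = activation above the mean activation of all test compounds in the run plus 3 SD, cut at about 38% in these data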
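Test system: RD-HGA16 (CHO) cells co-expressing Gα16 and hTAAR1 | Doses: Single dose, 3 µM | Schedule: 17-24 h seeding, 75 min 37 °C dye, 30 min RT | Evaluation: % activation from peak over basal fluorescence ratio, DMSO-to-PEA scaled | Technique: Kinetic Fluo-8 calcium fluorescence | Benchmarks: Low control DMSO, high control PEA (EC100)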
Numbers without * were called inactive.

Screening O=C(Nc1ccccc1)Nc1ccc2nnsc2c1 returned M1 PAM -21, CHRM1 agonist 5, TAAR1 antag 3, CHRM1 antagonist 59* and TAAR1 agonist 30.
For O=C(Nc1cccc(C(F)(F)F)c1)Nc1nnc([C@@H]2C[C@H](O)[C@@H](CO)O2)s1 the results were M1 PAM -8, CHRM1 agonist -1, TAAR1 antag 11, CHRM1 antagonist 10 and TAAR1 agonist 0.
Screening Cc1sc2ncnc(NCCCO)c2c1C returned M1 PAM -7, CHRM1 agonist 0, TAAR1 antag -17, CHRM1 antagonist 14 and TAAR1 agonist 1.
For O=C(Nc1ccc(OC(F)(F)F)cc1)N1CCc2nc(NCc3cccc(Oc4ccccc4)c3)ncc2C1 the results were M1 PAM -26, CHRM1 agonist 0, TAAR1 antag 17, CHRM1 antagonist 43* and TAAR1 agonist 3.
Cc1ccc(S(=O)(=O)N2C(c3ccccc3)CC(=O)C3CN(S(=O)(=O)c4ccc(Cl)cc4)C(c4ccccc4)CC32)cc1 (stereo unspecified) was read as TAAR1 antag -23 and TAAR1 agonist 6.
For COc1ccc(CNc2ccc(Cl)cc2)cc1Cn1ccnc1 the results were M1 PAM -1, CHRM1 agonist 17*, TAAR1 antag 17, CHRM1 antagonist -2 and TAAR1 agonist 5.
COC(=O)Cc1ccc(OC2(C)CCN(Cc3ccccc3)C2)cc1 (stereo unspecified) was read as M1 PAM -26, CHRM1 agonist -6, TAAR1 antag -12, CHRM1 antagonist 53* and TAAR1 agonist 3.
COc1cccc2c(=O)n(CC(=O)Nc3ccc(F)cc3)ccc12 was read as M1 PAM 10, CHRM1 agonist -2, TAAR1 antag -23, CHRM1 antagonist -11 and TAAR1 agonist 1.
c1ccc(CN2CCN(C(c3ccccc3)c3ccccc3)CC2)cc1 was read as M1 PAM -25, CHRM1 agonist -9, TAAR1 antag -41, CHRM1 antagonist 44* and TAAR1 agonist 5.
`Cc1ccc(SCC(=O)c2cc(C)c(O)c(C)c2)cc1` gave M1 PAM -5, CHRM1 agonist -8, TAAR1 antag 16, CHRM1 antagonist -4 and TAAR1 agonist 0.
For Cc1cc2nc(-c3ccccc3)c(Cc3ccccc3)n2c(C)c1Br the results were M1 PAM -7, CHRM1 agonist -3, TAAR1 antag -8, CHRM1 antagonist 14 and TAAR1 agonist 5.
`Fc1ccc(NC(=S)NC2CCN(Cc3ccccc3)CC2)cc1` gave M1 PAM -9, CHRM1 agonist -7, TAAR1 antag -15, CHRM1 antagonist 7 and TAAR1 agonist 10.
For CC(C)c1ccccc1OCCCCCN1CCOCC1 the results were M1 PAM -25, CHRM1 agonist -8, TAAR1 antag -16, CHRM1 antagonist 62* and TAAR1 agonist 7.
Screening Cc1ccccc1-c1nnn(Cc2cccc(S(=O)(=O)N3CCOCC3)c2)n1 returned M1 PAM -11, CHRM1 agonist 4, TAAR1 antag 60*, CHRM1 antagonist 19 and TAAR1 agonist 10.
`Cc1ccc(S(=O)(=O)Cc2ccc(C(=O)N3CCN(c4cc(C)ccc4C)CC3)o2)cc1` gave M1 PAM 8, CHRM1 agonist -1, TAAR1 antag 2, CHRM1 antagonist -9 and TAAR1 agonist 8.
`COc1cccc(CN2CCC2(C)C(=O)Nc2ccc(Cl)c(Cl)c2)c1F` (stereo unspecified) gave M1 PAM 1, CHRM1 agonist -7, TAAR1 antag 29, CHRM1 antagonist -15 and TAAR1 agonist 5.
Screening CC1CN(C(=O)c2cc(-c3ccc(Cl)s3)nc3ccccc23)CC(C)O1 (stereo unspecified) returned M1 PAM 18, CHRM1 agonist -1, TAAR1 antag 11, CHRM1 antagonist -14 and TAAR1 agonist -1.
For COC(=O)C1=C(C)N(Cc2ccccc2C(F)(F)F)C(=NCc2ccc(C(F)(F)F)cc2)NC1c1cccc(Cl)c1 (stereo unspecified) the results were TAAR1 antag -54 and TAAR1 agonist 2.
CC(C)c1ccccc1OCCCCN1CCCCC1 was read as M1 PAM -27, CHRM1 agonist -8, TAAR1 antag 1, CHRM1 antagonist 64* and TAAR1 agonist 6.
Screening COc1ccc(NC(=O)CSc2nc3ccsc3c(=O)n2CCCCCC(=O)O)cc1 returned M1 PAM 5, CHRM1 agonist -3, TAAR1 antag 50*, CHRM1 antagonist 0 and TAAR1 agonist 4.
For O=Cc1ccccc1Oc1ccccc1 the results were M1 PAM 2, CHRM1 agonist -3, TAAR1 antag -14, CHRM1 antagonist -2 and TAAR1 agonist 1.
For N#Cc1ccccc1Cn1cc(/C=C/[N+](=O)[O-])c2ccccc21 the results were M1 PAM 8, CHRM1 agonist 4, TAAR1 antag 18, CHRM1 antagonist 50* and TAAR1 agonist 2.
For O=C(NCc1ccc(Cl)cc1)c1ccc(CNc2c(N3CCCC3)c(=O)c2=O)cc1 the results were M1 PAM -4, CHRM1 agonist -4, TAAR1 antag -20, CHRM1 antagonist 9 and TAAR1 agonist 1.
CN(C)S(=O)(=O)N1CCC(Oc2ccc(C(=O)NC3Cc4ccccc4C3)cc2)CC1 was read as M1 PAM -18, CHRM1 agonist 5, TAAR1 antag 58*, CHRM1 antagonist 15 and TAAR1 agonist 15.
`COc1ccc(CN2C[C@H](COCc3ccccc3)Oc3cccc(N4CCCC4)c3S2(=O)=O)cc1` gave TAAR1 antag -30 and TAAR1 agonist 1.
Screening CCn1c(C)c(C(C)=O)c(N2CCN(c3ccc(F)cc3)CC2)nc1=S returned M1 PAM 11, CHRM1 agonist -6, TAAR1 antag 3, CHRM1 antagonist -9 and TAAR1 agonist 1.
CCCCCCCCS(=O)C1CCS(=O)(=O)C1 (stereo unspecified) was read as M1 PAM 4, CHRM1 agonist -3, TAAR1 antag -1, CHRM1 antagonist -6 and TAAR1 agonist 4.
Cc1ccc(N=c2ssnc2Cl)cc1 was read as M1 PAM 5, CHRM1 agonist 3, TAAR1 antag 16, CHRM1 antagonist -2 and TAAR1 agonist 41*.
O=C(Nc1ccccc1N1CCOCC1)C1(c2ccc(Cl)cc2)CCC1 was read as M1 PAM -6, CHRM1 agonist 2, TAAR1 antag 2, CHRM1 antagonist 17 and TAAR1 agonist 41*.
Screening O=c1nccc(N/N=C/c2cccc(O)c2)[nH]1 returned M1 PAM 10, CHRM1 agonist -2, TAAR1 antag -14, CHRM1 antagonist -1 and TAAR1 agonist 40*.
`O=[N+]([O-])c1ccc(N2CCN(Cc3ccccc3)CC2)c2c1no[n+]2[O-]` gave M1 PAM -25, CHRM1 agonist 1, TAAR1 antag 63*, CHRM1 antagonist 35* and TAAR1 agonist 13.
